By Tmax is commonly meant the time from dosing to the highest level. By half-life is commonly meant the time needed for the level to fall by half in the phase considered. In general, AUC(0-t) refers to exposure summed from dosing to a finite time, without extrapolation to infinity. Low values mean less exposure, high ones more exposure. For orientation: IC50 means the concentration that gives 50% inhibition.

The source of these data is ChEMBL document CHEMBL4825663 (J Med Chem, 2021).

Activity calls are given as the source filed them. Some results are limits rather than exact numbers.

Data set [1] can be described thus: Toxicity in athymic nude mouse xenografted with human NCI-H460 cells assessed as reduction in body weight at 18 to 24 mg/kg, iv administered every other day for 4 doses monitored for 48 days. The class given is organism-based. The settings on record: in vivo, 1152 h, dose 18-24 mg/kg, time 48 day. An outline of the steps:
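Female athymic NCr-nu mice carried subcutaneous NCI-H460 human lung tumor xenografts. Paclitaxel was given IV at 18 or 24 mg/kg every other day for four doses. Animals were followed for 48 days after tumor implantation, with individual body weights and mortality recorded alongside tumor weights.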

The subject of data set [2] is MDA-MB-231. The experiment in a line: Antitumor activity against human MDA-MB-231 cells xenografted in athymic nude mouse assessed as reduction in tumor growth at 40 mg/kg, po administered every other day for 4 doses in presence 16 mg/kg encequidar and monitored for 70 to 82 days. The class given is functional, organism-based. The settings on record: time 70-82 day. (In general: Xenograft models place foreign cells or tissue in a host animal.)

The nature of data set [3]: Drug metabolism in dog plasma assessed as metabolic ratio of 6alpha-hydroxypaclitaxel at 6 mg/kg, po in presence of 3 mg/kg encequidar. In kind it is ADME, organism-based, Canis lupus familiaris. The settings on record: in vivo.
The nature of data set [4]: Toxicity in athymic nude mouse xenografted with human NCI-H460 cells assessed as mortality at 30 to 50 mg/kg, po administered every other day for 4 doses in presence of 12 to 20 mg/kg encequidar and monitored for 48 days. The class given is organism-based. The settings on record: in vivo, 1152 h, dose 30-50 mg/kg, time 48 day.
Data set [5] can be described thus: Drug absorption in fed Sprague-Dawley rat at 20 mg/kg, po measured upto 24 hrs in presence of 10 mg/kg encequidar by LC-MS/MS analysis. The settings on record: in vivo. In kind it is ADME, organism-based.
Data set [6] relates to MDA-MB-231. Put plainly: Antitumor activity against human MDA-MB-231 cells xenografted in athymic nude mouse assessed as reduction in median number of days for tumor to reach two tumor mass doubling at 30 mg/kg, po administered every other day for 4 doses in presence of 12 mg/kg encequidar and monitored for 70 to 82 days (reference value: 13.1 day). In kind it is functional. The settings on record: time 70-82 day.

Data set [7] can be described thus: Tmax in Sprague-Dawley rat at 20 mg/kg, po measured upto 24 hrs in presence of 10 mg/kg encequidar by LC-MS/MS analysis. The class given is ADME, organism-based. The settings on record: in vivo.
Data set [8] is described as follows: Drug excretion in Sprague-Dawley rat bile at 20 mg/kg, po in presence of 10 mg/kg encequidar. The class given is ADME, organism-based. The settings on record: in vivo.
A short description of data set [9]: Tmax in Beagle dog at 10 mg/kg, po measured upto 48 hrs by LC-MS/MS analysis. The settings on record: in vivo.
Data set [10] can be described thus: Toxicity in Sprague-Dawley rat at 200 mg/kg, po administered as repeated dose and measured upto 13 weeks. In kind it is organism-based. The settings on record: in vivo, 2184 h.
A short description of data set [11]: Half life in Beagle dog at 3 mg/kg, iv measured upto 48 hrs by LC-MS/MS analysis. The settings on record: in vivo. The class given is ADME, organism-based, Canis lupus familiaris. The method in brief:
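Plasma pharmacokinetics in male Sprague-Dawley rats and male Beagle dogs (n = 3 per species), each given a single dose by IV at 3 mg/kg and by PO at 10 mg/kg. Cmax, Tmax, T1/2 and AUClast were derived for each route. F (%) was calculated from the PO and IV AUClast.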

Data set [12] in a line: AUClast in Beagle dog at 10 mg/kg, po measured upto 48 hrs by LC-MS/MS analysis. The class given is ADME, organism-based, Canis lupus familiaris. Further details: route oral, dose 10 mg/kg, time <=48. The settings on record: in vivo. An outline of the steps: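 Single dose in male Sprague-Dawley rats and male Beagle dogs (n = 3 per species), given 3 mg/kg IV or 10 mg/kg PO. Plasma was sampled to derive Cmax, Tmax, T1/2 and AUClast by each route. Oral bioavailability (F) was calculated from the PO and IV AUClast.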

Data set [13] concerns the target ATP-binding cassette sub-family C member 2 (Homo sapiens, UniProt Q92887). The experiment in a line: Inhibition of sulfasalazine-stimulated MRP2 ATPase activity (unknown origin) in presence of GSH.
Data set [14] deals with ATP-dependent translocase ABCB1 (Homo sapiens, UniProt P08183). The experiment in a line: Inhibition of P-gp in human Caco-2 cells assessed as reduction in paclitaxel efflux pre-incubated for 30 mins and measured after 120 mins by LC-MS/MS analysis. The class given is cell-based. The method in brief: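 Bidirectional paclitaxel transport across Caco-2 monolayers with coadministered inhibitor. Apparent permeability was measured apical-to-basal (absorption) and basal-to-apical (efflux). IC50 was derived from these permeability data.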
On the technique in general: Caco-2 monolayers are a common model of the intestinal barrier.

Data set [15] has as its target T1, Solute carrier organic anion transporter family member 1B1 (Homo sapiens, UniProt Q9Y6L6).
T1 sequence (Q9Y6L6 whole entry): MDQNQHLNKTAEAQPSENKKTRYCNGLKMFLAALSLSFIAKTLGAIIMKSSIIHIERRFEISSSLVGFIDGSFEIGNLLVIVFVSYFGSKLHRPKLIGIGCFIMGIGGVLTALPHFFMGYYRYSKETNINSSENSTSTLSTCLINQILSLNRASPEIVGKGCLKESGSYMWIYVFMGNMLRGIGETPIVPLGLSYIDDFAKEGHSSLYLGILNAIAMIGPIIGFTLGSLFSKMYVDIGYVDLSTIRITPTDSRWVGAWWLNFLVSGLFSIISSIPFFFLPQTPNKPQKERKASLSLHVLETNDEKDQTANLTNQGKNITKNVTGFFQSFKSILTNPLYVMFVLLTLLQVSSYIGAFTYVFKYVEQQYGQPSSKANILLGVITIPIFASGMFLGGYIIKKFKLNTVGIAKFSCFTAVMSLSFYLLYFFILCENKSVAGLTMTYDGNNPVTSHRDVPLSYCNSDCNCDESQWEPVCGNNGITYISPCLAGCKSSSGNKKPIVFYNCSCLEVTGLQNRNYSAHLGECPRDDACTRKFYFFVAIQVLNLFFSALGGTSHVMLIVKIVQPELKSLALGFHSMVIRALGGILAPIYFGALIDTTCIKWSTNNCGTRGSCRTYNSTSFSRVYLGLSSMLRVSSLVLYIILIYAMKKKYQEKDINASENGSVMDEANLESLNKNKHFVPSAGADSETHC
Put plainly: Inhibition of human OATP1B1 assessed as reduction in intracellular probe substrate accumulation upto 100 uM by microplate scintillation counter analysis relative to control. The class given is cell-based. An outline of the steps: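 Cellular uptake-inhibition assays used Chinese hamster ovary, HEK293 or MDCKII cells stably expressing the respective human SLC transporter, run alongside the corresponding control cells. Inhibitor was tested at concentrations up to 100 μM.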

The next data set concerns the target T2, Cytochrome P450 2B6 (Homo sapiens, UniProt P20813).
T2 sequence (P20813 whole entry): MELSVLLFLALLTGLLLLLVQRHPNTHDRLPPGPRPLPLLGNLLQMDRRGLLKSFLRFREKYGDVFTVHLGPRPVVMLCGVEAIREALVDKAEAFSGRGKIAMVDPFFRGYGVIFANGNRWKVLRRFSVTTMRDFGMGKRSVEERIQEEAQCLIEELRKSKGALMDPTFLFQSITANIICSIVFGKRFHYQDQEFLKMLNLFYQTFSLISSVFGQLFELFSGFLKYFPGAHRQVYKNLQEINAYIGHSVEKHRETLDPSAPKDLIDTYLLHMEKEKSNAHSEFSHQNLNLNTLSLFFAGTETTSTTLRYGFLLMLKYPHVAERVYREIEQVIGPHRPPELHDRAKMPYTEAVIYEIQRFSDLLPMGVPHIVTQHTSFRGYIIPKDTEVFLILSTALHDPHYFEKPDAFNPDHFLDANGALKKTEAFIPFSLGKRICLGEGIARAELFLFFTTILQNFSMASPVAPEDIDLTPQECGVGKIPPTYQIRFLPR
The experiment in a line: Drug metabolism assessed as human CYP2B6-mediated metabolism. The settings on record: recombinant enzyme. The class given is ADME.

Chain of ATP-dependent translocase ABCB1 (P08183 whole entry): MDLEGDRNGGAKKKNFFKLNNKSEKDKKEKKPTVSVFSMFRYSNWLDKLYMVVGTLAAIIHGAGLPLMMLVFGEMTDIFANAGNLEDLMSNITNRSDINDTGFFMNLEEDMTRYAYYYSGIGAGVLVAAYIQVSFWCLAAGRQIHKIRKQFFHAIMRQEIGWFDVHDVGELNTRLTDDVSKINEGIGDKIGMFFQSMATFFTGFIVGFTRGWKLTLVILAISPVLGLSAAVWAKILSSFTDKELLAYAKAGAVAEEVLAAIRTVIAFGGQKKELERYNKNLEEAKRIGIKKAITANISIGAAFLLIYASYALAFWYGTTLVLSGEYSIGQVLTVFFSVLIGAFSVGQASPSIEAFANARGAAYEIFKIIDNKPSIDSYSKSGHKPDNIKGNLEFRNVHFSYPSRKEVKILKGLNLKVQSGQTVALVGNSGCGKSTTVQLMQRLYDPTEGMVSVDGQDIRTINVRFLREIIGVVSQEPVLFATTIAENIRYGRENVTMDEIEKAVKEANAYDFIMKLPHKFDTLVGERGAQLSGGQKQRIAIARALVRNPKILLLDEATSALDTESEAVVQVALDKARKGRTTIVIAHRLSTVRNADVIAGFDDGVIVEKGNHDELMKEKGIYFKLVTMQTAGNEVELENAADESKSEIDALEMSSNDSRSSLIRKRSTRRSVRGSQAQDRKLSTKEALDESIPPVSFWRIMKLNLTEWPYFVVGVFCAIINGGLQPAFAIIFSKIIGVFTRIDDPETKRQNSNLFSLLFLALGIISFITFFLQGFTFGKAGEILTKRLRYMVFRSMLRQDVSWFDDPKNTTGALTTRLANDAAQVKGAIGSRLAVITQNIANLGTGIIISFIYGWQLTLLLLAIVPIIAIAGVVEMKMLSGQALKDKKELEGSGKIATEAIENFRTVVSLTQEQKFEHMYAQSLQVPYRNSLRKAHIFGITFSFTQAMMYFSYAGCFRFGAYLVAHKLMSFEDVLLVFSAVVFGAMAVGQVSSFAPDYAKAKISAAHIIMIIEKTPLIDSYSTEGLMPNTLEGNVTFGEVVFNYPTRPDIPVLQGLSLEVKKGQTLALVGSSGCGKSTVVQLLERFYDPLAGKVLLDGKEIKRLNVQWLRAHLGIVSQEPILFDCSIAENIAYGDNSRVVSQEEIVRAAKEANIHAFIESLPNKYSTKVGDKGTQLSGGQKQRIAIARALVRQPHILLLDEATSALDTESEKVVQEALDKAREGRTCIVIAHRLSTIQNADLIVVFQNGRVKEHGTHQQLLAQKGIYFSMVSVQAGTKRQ
Chain of ATP-binding cassette sub-family C member 2 (Q92887 whole entry): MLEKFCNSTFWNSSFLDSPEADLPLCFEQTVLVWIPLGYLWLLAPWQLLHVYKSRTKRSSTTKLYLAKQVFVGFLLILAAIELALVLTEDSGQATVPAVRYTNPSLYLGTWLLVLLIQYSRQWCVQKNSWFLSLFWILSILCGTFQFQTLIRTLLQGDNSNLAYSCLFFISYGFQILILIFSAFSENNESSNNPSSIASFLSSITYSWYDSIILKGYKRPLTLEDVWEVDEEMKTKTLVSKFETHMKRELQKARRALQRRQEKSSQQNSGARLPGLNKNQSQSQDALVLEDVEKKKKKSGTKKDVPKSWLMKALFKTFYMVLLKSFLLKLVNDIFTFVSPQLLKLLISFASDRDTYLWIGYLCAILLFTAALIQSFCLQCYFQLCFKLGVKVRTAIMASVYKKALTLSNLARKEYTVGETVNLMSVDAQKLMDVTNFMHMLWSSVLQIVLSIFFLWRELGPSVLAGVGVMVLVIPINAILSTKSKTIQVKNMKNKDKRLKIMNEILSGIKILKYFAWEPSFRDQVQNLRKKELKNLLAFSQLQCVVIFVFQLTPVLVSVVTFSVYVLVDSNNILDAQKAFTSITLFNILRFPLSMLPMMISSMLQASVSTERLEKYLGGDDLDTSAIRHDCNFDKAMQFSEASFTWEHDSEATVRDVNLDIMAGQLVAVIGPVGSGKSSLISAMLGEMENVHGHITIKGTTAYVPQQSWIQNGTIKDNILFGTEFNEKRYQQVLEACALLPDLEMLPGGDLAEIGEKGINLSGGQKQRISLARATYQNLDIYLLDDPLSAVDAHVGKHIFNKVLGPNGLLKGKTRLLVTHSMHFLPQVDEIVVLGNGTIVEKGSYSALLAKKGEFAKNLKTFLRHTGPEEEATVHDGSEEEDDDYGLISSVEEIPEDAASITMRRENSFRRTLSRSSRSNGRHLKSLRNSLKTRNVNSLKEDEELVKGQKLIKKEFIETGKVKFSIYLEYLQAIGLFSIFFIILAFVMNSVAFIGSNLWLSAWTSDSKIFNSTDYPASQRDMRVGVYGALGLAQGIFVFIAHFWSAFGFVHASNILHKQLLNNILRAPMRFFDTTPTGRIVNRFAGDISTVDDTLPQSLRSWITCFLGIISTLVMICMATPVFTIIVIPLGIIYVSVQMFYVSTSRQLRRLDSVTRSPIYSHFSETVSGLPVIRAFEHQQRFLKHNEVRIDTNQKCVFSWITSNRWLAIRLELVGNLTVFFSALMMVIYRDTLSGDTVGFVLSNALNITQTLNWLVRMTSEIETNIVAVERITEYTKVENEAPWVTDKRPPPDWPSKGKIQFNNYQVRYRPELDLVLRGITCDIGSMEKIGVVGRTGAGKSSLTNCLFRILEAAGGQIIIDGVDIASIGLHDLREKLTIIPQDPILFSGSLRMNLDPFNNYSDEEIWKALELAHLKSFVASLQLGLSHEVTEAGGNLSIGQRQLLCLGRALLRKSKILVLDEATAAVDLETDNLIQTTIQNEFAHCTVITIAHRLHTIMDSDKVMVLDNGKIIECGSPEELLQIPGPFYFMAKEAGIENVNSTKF

As for `CC(=O)O[C@H]1C(=O)[C@@]2(C)[C@H]([C@H](OC(=O)c3ccccc3)[C@]3(O)C[C@H](OC(=O)[C@H](O)[C@@H](NC(=O)c4ccccc4)c4ccccc4)C(C)=C1C3(C)C)[C@]1(OC(C)=O)CO[C@@H]1C[C@@H]2O` [PACLITAXEL], the Activity result in data set [1] was “Toxic”; in data set [4], “Non-Toxic”. Also, the outcome in the data set on MDA-MB-231 [2] was Active. In [3], the Ratio is listed as 0.76. The Drug absorption result in [5] is given as “Not Active”. In the data set on MDA-MB-231 [6], the Time is over 69 days. The Tmax in data set [7] was determined as 1 h. The Drug excretion result in [8] is recorded as “Metabolite_Detected”.
Turning to `COc1cc2c(cc1OC)CN(CCc1ccc(-n3nnc(-c4cc(OC)c(OC)cc4NC(=O)c4cc(=O)c5ccccc5o4)n3)cc1)CC2`, the Tmax in data set [9] is 13.3 h. In addition, the Activity result in [10] is reported as “Non-Toxic”. This molecule showed a half-life in [11] of 16.9 h. The exposure AUC(0-t) at 48 h in data set [12] stood at 724 ng·h/mL. Moreover, the IC50 in data set [13] was over 100000 nM; in data set [14], 53 nM. The “inhibition (INH)” value in data set [15] was under 50%. Besides, the Drug metabolism result on Cytochrome P450 2B6 is “Metabolite_Notdetected”.
